Structures are written as SMILES. ≈ marks a conversion by molar mass, not a printed value. Where two headings read alike, the source gives them in different places.

One data set addresses T1, IDE (Homo sapiens, UniProt P14735).
T1 sequence (P14735 1-1019): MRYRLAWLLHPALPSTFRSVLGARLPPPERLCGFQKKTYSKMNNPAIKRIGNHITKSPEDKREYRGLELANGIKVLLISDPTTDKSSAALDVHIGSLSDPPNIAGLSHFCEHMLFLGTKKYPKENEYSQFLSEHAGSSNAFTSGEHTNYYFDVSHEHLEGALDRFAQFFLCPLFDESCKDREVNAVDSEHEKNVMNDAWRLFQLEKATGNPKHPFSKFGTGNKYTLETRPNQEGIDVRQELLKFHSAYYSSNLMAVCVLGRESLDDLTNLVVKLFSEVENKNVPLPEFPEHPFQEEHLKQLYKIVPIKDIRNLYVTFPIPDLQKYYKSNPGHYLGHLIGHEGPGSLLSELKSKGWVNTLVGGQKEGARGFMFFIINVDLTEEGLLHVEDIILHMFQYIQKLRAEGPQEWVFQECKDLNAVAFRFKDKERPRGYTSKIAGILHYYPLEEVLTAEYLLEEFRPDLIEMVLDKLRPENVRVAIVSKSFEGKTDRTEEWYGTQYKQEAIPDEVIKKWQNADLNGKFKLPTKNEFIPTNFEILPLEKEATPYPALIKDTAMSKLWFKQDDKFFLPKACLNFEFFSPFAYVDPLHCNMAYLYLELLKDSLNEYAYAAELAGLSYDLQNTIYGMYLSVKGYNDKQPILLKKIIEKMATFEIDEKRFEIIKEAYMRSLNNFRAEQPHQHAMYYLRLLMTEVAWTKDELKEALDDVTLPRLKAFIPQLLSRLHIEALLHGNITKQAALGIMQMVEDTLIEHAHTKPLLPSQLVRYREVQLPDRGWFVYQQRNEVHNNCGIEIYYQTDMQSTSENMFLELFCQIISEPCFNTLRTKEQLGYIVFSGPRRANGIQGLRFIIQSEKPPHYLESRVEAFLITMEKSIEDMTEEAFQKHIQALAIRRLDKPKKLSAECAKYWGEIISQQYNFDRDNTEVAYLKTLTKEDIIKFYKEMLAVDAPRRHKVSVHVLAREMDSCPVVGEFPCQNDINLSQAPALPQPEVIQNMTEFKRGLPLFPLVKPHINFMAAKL
Description: insulin degradation, homogeneous time-resolved fluorescence-based assay. It is filed as biochemical. The conditions noted are these: read-out: IC50^app in vitro, insulin; insulin as substrate; n=4.

Data set [1] addresses T2, intracellular pools of IDE (Mus musculus, UniProt Q9JHR7).
T2 sequence (Q9JHR7 1-1019): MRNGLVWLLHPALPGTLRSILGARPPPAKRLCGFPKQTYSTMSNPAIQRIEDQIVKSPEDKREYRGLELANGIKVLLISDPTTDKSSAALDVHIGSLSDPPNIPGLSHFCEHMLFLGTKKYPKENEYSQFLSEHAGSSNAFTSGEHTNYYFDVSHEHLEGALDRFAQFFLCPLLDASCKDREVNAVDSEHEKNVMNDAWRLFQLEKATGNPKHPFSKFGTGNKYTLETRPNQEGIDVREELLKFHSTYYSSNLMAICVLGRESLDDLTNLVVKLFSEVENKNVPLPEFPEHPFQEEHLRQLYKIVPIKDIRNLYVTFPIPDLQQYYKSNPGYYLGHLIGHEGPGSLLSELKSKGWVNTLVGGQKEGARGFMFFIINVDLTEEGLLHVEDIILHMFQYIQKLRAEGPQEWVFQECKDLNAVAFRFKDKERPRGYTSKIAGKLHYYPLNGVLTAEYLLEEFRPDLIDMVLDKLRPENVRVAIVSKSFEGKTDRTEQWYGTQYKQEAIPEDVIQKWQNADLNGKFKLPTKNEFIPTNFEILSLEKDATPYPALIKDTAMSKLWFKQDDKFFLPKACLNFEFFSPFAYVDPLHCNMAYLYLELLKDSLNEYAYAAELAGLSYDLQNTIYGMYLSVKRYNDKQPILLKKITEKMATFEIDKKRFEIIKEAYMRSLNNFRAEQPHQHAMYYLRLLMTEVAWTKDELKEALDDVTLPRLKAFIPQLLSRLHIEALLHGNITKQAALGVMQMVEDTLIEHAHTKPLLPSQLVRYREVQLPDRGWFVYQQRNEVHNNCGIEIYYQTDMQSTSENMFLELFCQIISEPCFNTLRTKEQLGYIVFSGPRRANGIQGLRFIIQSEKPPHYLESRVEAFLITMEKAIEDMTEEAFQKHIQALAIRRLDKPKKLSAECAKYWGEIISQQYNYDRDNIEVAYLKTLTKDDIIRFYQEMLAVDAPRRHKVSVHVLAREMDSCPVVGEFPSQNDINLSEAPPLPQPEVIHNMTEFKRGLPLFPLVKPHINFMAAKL
Description: intracellular IDE activity in BV-2 cells. Conditions: 30 μM, 16 h, cell extracts. Type of data set: cell-based. The method, boiled down:
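BV-2 cells were treated 16 h with 30 μM compound, then conditioned medium was collected. Cells were washed in PBS, lysed hypotonically in 50 mM Tris-HCl at 4 °C, extruded through a needle and centrifuged. Extracts were diluted 1:200 (v:v). Activity was measured by avidin-agarose precipitation Aß degradation assay with FAßB. Mean ± SEM, 3 replications.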

Data set [2] is described as follows: liver microsome stability, rat. Type of data set: in vitro ADME. Conditions: rat liver microsomes.
Data set [3] concerns cysteines (proteome-wide). Description: proteome-wide activity-based protein-profiling assay.
Data set [4] in a line: chemical stability in PBS. It is filed as physicochemical.
Data set [5] in a line: solubility in assay buffer. Type of data set: physicochemical. The conditions noted are these: aqueous buffer.
The nature of data set [6]: liver microsome stability, human. Type of data set: in vitro ADME. The conditions noted are these: human liver microsomes.
Another data set addresses T3, extracellular IDE (Homo sapiens, UniProt P14735).
T3 sequence (P14735 1-1019): T1 sequence (P14735 1-1019)
Description: cell-based IDE activity assay. The method in brief:
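Extracellular IDE secreted by HEK-293 cells, harvested mechanically rather than by trypsin, served as the endogenous enzyme source. Activity was read by fluorescence polarization with fluoresceinated, biotinylated Aß peptide (FAßB) in DTT-free solutions. The primary screen used a nominal compound concentration of 6 μM. Confirmed hits were retested in dose-response format to give apparent IC50.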

The target of another data set is T4, WT-IDE (Homo sapiens, UniProt P14735).
T4 sequence (P14735 1-1019): T1 sequence (P14735 1-1019)
As to the kind of experiment: kinetics of irreversible inhibition. Type of data set: biochemical. The method in brief:
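Recombinant WT-IDE (2 nM) and FRET1 substrate (5 μM) were monitored continuously at 3-s intervals, starting immediately after adding inhibitor at several concentrations. Curve fits gave observed rate constants, which were plotted against inhibitor concentration. A hyperbolic fit gave kinhib and KM. LE was taken as ΔG/heavy atoms using KM; SEI as pKM/tPSA/100 Å2.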

By IC50 is commonly meant the concentration needed to halve the response being measured. By solubility is commonly meant how much of the substance goes into solution per volume. Higher therefore signals a readily soluble substance. As to `O=c1c2cc(F)ccc2sn1-c1cc(S(=O)(=O)N2CCOCC2)ccc1N1CCOCC1` [Compound 8, 5-fluoro-2-(2-morpholin-4-yl-5-morpholin-4-ylsulfonylphenyl)-1,2-benzothiazol-3-one], the IC50 on IDE came out at 82 ± 20.2 nM; at extracellular IDE (read-out: IC50^app cell-based, Table 2) it was 110 nM; on extracellular IDE (read-out: IC50^app in cells, FAßB, Table 3, n=4), 110 ± 12 nM. Also, the “inhibition of intracellular pools of IDE in BV-2 cells” value in [1] is recorded as “does not affect”. In addition, the “Liver microsome stability, Rat” value in data set [2] is on record as 50 min. Besides, the “reactivity with cysteines in proteome-wide activity-based protein profiling” value in data set [3] was “minimal reactivity”. The “Chemical stability in PBS” value in [4] is >> 48 hr. In data set [5], this compound had a solubility of 5.1 µM (≈ 2.45 µg/mL). Further, the “Liver microsome stability, Human” value in [6] is above 120 min. Further, the kinhib at WT-IDE (Table 3, n=5) is 13.4 ± 2.7 (n=5) min^−1; on WT-IDE (WT-IDE 2 nM, FRET1 5 μM, rate constant of irreversible step), 13.4 min⁻¹. Further, the “LE (ligand efficiency, ΔG/HA)” value at WT-IDE (calculated using KM value) was 0.234 kcal mol^−1 HA^−1.

The values are drawn from article PMC10127574 (ACS chemical biology, 2015).
